Results published in the M2OR odorant receptor database.

Tests used:
Settings in all cases: stereoisomer not certain
OR2L13 (Homo sapiens) = biological target: T1, OR2L13 (Homo sapiens) (UniProt Q8N349)
T1 sequence (whole entry): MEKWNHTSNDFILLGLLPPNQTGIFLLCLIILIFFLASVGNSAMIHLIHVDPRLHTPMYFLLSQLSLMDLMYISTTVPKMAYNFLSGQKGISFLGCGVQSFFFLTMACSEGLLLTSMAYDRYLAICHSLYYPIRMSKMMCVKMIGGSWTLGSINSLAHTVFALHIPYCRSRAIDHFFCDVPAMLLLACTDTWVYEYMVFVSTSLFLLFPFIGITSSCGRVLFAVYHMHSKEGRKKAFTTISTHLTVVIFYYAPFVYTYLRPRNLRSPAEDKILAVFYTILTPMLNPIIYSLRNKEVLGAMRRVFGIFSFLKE
Summary of the method: (§1)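 Values were gathered from published papers (main text and supplementary material), with extra details requested from the original authors when needed, and checked for typos and inconsistencies. Each receptor–molecule pair is called responsive (active) if the original authors judged the measured signal statistically different from baseline, and non-responsive (inactive) otherwise. Assay methods varied by source, often transient mammalian cell-line luciferase assays. Recorded details include cell line, G-protein, co-transfected protein and tags.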

OR2L2 (Homo sapiens) = biological target: T2, OR2L2 (Homo sapiens) (UniProt Q8NH16)
T2 sequence (whole entry): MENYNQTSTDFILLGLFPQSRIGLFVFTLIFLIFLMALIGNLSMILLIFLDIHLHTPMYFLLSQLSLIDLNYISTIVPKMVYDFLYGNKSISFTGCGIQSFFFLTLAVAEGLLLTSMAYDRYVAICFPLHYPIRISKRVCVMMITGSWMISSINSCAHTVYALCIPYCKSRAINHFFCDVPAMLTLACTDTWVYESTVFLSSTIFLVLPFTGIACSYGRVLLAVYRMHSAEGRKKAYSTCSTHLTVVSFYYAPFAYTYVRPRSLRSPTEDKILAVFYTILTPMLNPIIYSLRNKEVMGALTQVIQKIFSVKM
Summary of the method: as §1

OR2L3 (Homo sapiens) = biological target: T3, OR2L3 (Homo sapiens) (UniProt Q8NG85)
T3 sequence (whole entry): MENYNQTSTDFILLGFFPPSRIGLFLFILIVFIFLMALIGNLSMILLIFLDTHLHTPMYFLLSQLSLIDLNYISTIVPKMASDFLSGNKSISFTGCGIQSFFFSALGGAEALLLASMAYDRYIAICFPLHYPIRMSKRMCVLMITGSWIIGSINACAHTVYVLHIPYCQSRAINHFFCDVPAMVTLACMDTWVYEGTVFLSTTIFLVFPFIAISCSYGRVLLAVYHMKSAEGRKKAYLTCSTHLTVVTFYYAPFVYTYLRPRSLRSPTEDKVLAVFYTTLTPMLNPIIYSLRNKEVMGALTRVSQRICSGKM
Summary of the method: as §1

OR2L5 (Homo sapiens) = biological target: T4, OR2L5 (Homo sapiens) (UniProt Q8NG80)
T4 sequence (whole entry): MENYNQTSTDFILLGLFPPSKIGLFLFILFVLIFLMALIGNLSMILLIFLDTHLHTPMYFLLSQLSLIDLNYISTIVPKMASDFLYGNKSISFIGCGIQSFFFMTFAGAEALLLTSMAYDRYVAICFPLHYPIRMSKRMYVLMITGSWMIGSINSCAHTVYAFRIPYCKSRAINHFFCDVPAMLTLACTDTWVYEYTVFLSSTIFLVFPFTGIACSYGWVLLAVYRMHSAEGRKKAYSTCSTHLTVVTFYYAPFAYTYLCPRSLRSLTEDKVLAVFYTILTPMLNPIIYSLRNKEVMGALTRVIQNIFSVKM
Summary of the method: as §1

OR2L8 (Homo sapiens) = biological target: T5, OR2L8 (Homo sapiens) (UniProt Q8NGY9)
T5 sequence (whole entry): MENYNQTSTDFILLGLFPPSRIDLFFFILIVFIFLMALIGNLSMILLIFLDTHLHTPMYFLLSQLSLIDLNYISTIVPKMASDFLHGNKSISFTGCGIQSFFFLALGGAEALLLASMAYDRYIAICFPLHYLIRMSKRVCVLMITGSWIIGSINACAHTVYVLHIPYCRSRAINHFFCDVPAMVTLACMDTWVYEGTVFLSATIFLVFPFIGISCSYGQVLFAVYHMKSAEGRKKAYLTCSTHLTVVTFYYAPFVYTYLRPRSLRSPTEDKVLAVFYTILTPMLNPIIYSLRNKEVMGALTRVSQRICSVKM
Summary of the method: as §1

OR2M2 (Homo sapiens) = biological target: T6, OR2M2 (Homo sapiens) (UniProt Q96R28)
T6 sequence (whole entry): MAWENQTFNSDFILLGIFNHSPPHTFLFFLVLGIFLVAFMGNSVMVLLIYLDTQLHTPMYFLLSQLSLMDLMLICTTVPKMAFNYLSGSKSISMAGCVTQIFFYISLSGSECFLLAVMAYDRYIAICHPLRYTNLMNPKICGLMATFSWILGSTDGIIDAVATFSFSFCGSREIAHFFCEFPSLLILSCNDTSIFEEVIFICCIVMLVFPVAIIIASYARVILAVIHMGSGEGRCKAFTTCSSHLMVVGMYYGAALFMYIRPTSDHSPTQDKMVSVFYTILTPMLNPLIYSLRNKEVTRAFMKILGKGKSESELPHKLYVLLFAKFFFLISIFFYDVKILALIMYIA
Summary of the method: as §1

OR2M3 (Homo sapiens) = biological target: T7, OR2M3 (Homo sapiens) (UniProt Q8NG83)
T7 sequence (whole entry): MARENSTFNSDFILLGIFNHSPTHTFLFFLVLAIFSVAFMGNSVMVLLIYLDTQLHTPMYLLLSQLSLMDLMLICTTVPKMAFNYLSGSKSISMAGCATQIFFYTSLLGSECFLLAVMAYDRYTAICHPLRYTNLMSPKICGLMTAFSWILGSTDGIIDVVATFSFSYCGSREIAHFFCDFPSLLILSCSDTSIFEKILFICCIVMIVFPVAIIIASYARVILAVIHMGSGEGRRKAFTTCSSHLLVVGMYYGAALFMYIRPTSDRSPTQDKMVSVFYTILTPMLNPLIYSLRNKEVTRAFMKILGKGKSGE
Summary of the method: as §1

CCCCCCCCCCCCCCCCCC(=O)[O-].[H+]
odorant receptor agonist call (OR2L13 (Homo sapiens)): inactive

COc1ccc2[nH]cc(CCNC(C)=O)c2c1
odorant receptor agonist call (OR2L13 (Homo sapiens)): inactive

CCCC(S)CCOC(C)=O (configuration not stated)
odorant receptor agonist call (OR2L13 (Homo sapiens)): inactive
odorant receptor agonist call (OR2L2 (Homo sapiens)): inactive
odorant receptor agonist call (OR2L3 (Homo sapiens)): inactive
odorant receptor agonist call (OR2L5 (Homo sapiens)): inactive
odorant receptor agonist call (OR2L8 (Homo sapiens)): inactive
odorant receptor agonist call (OR2M2 (Homo sapiens)): inactive
odorant receptor agonist call (OR2M3 (Homo sapiens)): inactive

CCCCCCCCCCCCO
odorant receptor agonist call (OR2L13 (Homo sapiens)): active

CCCCCCCCO
odorant receptor agonist call (OR2L13 (Homo sapiens)): inactive
odorant receptor agonist call (OR2L2 (Homo sapiens)): inactive

CCCCC(=O)C(C)=O
odorant receptor agonist call (OR2L13 (Homo sapiens)): inactive

CC1=C(O)C(=O)C(C)O1 (configuration not stated)
odorant receptor agonist call (OR2L13 (Homo sapiens)): inactive
odorant receptor agonist call (OR2L2 (Homo sapiens)): inactive
odorant receptor agonist call (OR2L3 (Homo sapiens)): inactive
odorant receptor agonist call (OR2L5 (Homo sapiens)): inactive
odorant receptor agonist call (OR2L8 (Homo sapiens)): inactive
odorant receptor agonist call (OR2M2 (Homo sapiens)): inactive
odorant receptor agonist call (OR2M3 (Homo sapiens)): inactive

CC(CO)CS (configuration not stated)
odorant receptor agonist call (OR2L13 (Homo sapiens)): inactive
odorant receptor agonist call (OR2L2 (Homo sapiens)): inactive
odorant receptor agonist call (OR2L3 (Homo sapiens)): inactive
odorant receptor agonist call (OR2L5 (Homo sapiens)): inactive
odorant receptor agonist call (OR2L8 (Homo sapiens)): inactive
odorant receptor agonist call (OR2M2 (Homo sapiens)): inactive
odorant receptor agonist call (OR2M3 (Homo sapiens)): inactive

CCC(O)CC
odorant receptor agonist call (OR2L13 (Homo sapiens)): inactive

CCCCCCCCCCCCCCCCCC(=O)OCC
odorant receptor agonist call (OR2L13 (Homo sapiens)): inactive

Cc1cnc(C)cn1
odorant receptor agonist call (OR2L13 (Homo sapiens)): inactive

CCCCCCCCCC(=O)OC
odorant receptor agonist call (OR2L13 (Homo sapiens)): inactive

CCCCCCCCCCCCCCCC(=O)OC
odorant receptor agonist call (OR2L13 (Homo sapiens)): inactive

Cc1cccc(C)c1C
odorant receptor agonist call (OR2L13 (Homo sapiens)): inactive

CCCCCCC(=O)[O-].[H+]
odorant receptor agonist call (OR2L13 (Homo sapiens)): inactive

CCCCCCCCCCCC(=O)OC
odorant receptor agonist call (OR2L13 (Homo sapiens)): inactive

CCCCCCCCCCCCCCCCCC(=O)OC
odorant receptor agonist call (OR2L13 (Homo sapiens)): inactive

Cc1cnc(C)c(C)n1
odorant receptor agonist call (OR2L13 (Homo sapiens)): inactive
odorant receptor agonist call (OR2L2 (Homo sapiens)): inactive
odorant receptor agonist call (OR2L3 (Homo sapiens)): inactive
odorant receptor agonist call (OR2L5 (Homo sapiens)): inactive
odorant receptor agonist call (OR2L8 (Homo sapiens)): inactive
odorant receptor agonist call (OR2M2 (Homo sapiens)): inactive
odorant receptor agonist call (OR2M3 (Homo sapiens)): inactive

CCCCCCCCCCCCCC(=O)OC
odorant receptor agonist call (OR2L13 (Homo sapiens)): inactive

CC(C)=CCCC(C)=CCCC(C)=CCO
odorant receptor agonist call (OR2L13 (Homo sapiens)): inactive

CC(O)C(=O)[O-].[H+] (configuration not stated)
odorant receptor agonist call (OR2L13 (Homo sapiens)): inactive

CCCCCCCCCCCCCC(=O)O
odorant receptor agonist call (OR2L13 (Homo sapiens)): inactive

CCCO
odorant receptor agonist call (OR2L13 (Homo sapiens)): inactive

CCCCCCCCCCCC(=O)O
odorant receptor agonist call (OR2L13 (Homo sapiens)): inactive

CCCCC(S)C(C)CO (configuration not stated)
odorant receptor agonist call (OR2L13 (Homo sapiens)): inactive
odorant receptor agonist call (OR2L2 (Homo sapiens)): inactive
odorant receptor agonist call (OR2L3 (Homo sapiens)): inactive
odorant receptor agonist call (OR2L5 (Homo sapiens)): inactive
odorant receptor agonist call (OR2L8 (Homo sapiens)): inactive
odorant receptor agonist call (OR2M2 (Homo sapiens)): inactive
odorant receptor agonist call (OR2M3 (Homo sapiens)): inactive

CCCC(=O)CC
odorant receptor agonist call (OR2L13 (Homo sapiens)): inactive
